Legend:
[1] = biological target: T1, Phosphatidylinositol 4,5-bisphosphate 3-kinase catalytic subunit alpha isoform (Homo sapiens, UniProt P42336); experiment: Inhibition of PI3Kalpha in human MCF7 cells assessed as reduction in AKT phosphorylation at 1 uM after 2 hrs by ELISA relative to control; assay type: cell-based
[2] = biological target: T2, Serine/threonine-protein kinase mTOR (Homo sapiens, UniProt P42345); experiment: Inhibition of mTOR in human MCF7 cells assessed as reduction in P70S6K phosphorylation after 4 hrs by […] assay; assay type: cell-based
Summary of the method: (§1)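 MCF-7 cells were incubated with compound for 4 h. Phosphorylation of Akt at S473 and of p70s6k at T389 was read by […], and IC50 was derived.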

[3] = biological target: T1, Phosphatidylinositol 4,5-bisphosphate 3-kinase catalytic subunit alpha isoform; experiment: Inhibition of PI3Kalpha in human MCF7 cells assessed as reduction in AKT phosphorylation after 4 hrs by ADP-Glo assay; assay type: cell-based; summary of the method: as §1
[4] = Cmax in mouse at 3 mg/kg, po; assay type: ADME, organism-based; design: dose 3 mg/kg, route oral; conditions: in vivo
Summary of the method: (§2)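 Single oral dose of 3 mg/kg to mice, given in 10% DMSO/65% PEG400/25% H2O or in 10% DMSO/80% PEG400/10% H2O depending on the compound. Plasma exposure was measured.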

[5] = Tmax in mouse at 3 mg/kg, po; assay type: ADME, organism-based; conditions: in vivo; summary of the method: as §2
[6] = biological target: T2, Serine/threonine-protein kinase mTOR; experiment: Inhibition of mTOR (unknown origin) using ULight-4E-BP1(Thr37/46) peptide as substrate measured after 2 hrs by HTRF assay
[7] = AUC (0 to last) in mouse at 3 mg/kg, po; assay type: ADME, organism-based; design: dose 3 mg/kg, time 0 - last, route oral; conditions: in vivo; summary of the method: as §2
[8] = Protein binding in rat plasma; assay type: ADME, cell-free
[9] = AUC (0 to last) in mouse at 1 mg/kg, iv; assay type: ADME, organism-based; design: dose 1 mg/kg, time 0 - last, route intravenous; conditions: in vivo
Summary of the method: (§3)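 Mice were dosed intravenously at 1 mg/kg. The vehicle was either 10% DMSO/65% PEG400/25% H2O or 10% DMSO/80% PEG400/10% H2O, depending on the compound.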

[10] = Protein binding in human plasma; assay type: ADME, cell-free
[11] = Clearance in mouse at 1 mg/kg, iv; assay type: ADME, organism-based; conditions: in vivo; summary of the method: as §3
[12] = Half life in mouse at 1 mg/kg, iv; assay type: ADME, organism-based; conditions: in vivo; summary of the method: as §3
[13] = biological target: T1, Phosphatidylinositol 4,5-bisphosphate 3-kinase catalytic subunit alpha isoform; experiment: Inhibition of PI3Kalpha (unknown origin) using PIP2 as substrate measured after 30 mins by HTRF assay
[14] = Oral bioavailability in mouse at 3 mg/kg; assay type: ADME, organism-based; conditions: in vivo; summary of the method: as §2
[15] = Volume of distribution at steady state in mouse at 1 mg/kg, iv; assay type: ADME, organism-based; conditions: in vivo, read-out: Vdss; summary of the method: as §3
[16] = Protein binding in mouse plasma; assay type: ADME, cell-free
Mus musculus = experiment: Toxicity in Balb/c mouse xenografted with human PC3M cells assessed as body weight loss at 1 to 10 mg/kg, po administered once daily for 21 days measured daily during compound dosing; assay type: organism-based; conditions: in vivo, 504 h
Summary of the method: (§4)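 Nude mice bearing PC-3M tumors received 1, 3 or 10 mg/kg by oral gavage once daily for 21 days, with 10 mice per group.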

PC-3M = experiment: Antitumor activity against human PC3M cells xenografted in Balb/c mouse assessed as tumor growth inhibition administered orally once daily for 21 days measured twice a week during compound dosing; assay type: functional, cell-based; summary of the method: as §4
[17] = biological target: Phosphatidylinositol 4,5-bisphosphate 3-kinase catalytic subunit gamma isoform (Homo sapiens, UniProt P48736); experiment: Inhibition of human PI3K p120gamma using phosphatidylinositol 4,5-bisphosphate as substrate after 30 mins by HTRF assay
PI3K p110 beta/p85 alpha = PI3K p110 beta/p85 alpha (Homo sapiens, UniProt P42338); experiment: Inhibition of human PI3K p110beta/p85alpha using phosphatidylinositol 4,5-bisphosphate as substrate after 30 mins by HTRF assay; assay type: protein-complex assay
[18] = biological target: PI3-kinase p110-delta/p85-alpha (Homo sapiens, UniProt O00329); experiment: Inhibition of human PI3K p110delta/p85alpha using phosphatidylinositol 4,5-bisphosphate as substrate after 30 mins by HTRF assay; assay type: protein-complex assay
Sequence of PI3-kinase p110-delta/p85-alpha (P27986 whole entry): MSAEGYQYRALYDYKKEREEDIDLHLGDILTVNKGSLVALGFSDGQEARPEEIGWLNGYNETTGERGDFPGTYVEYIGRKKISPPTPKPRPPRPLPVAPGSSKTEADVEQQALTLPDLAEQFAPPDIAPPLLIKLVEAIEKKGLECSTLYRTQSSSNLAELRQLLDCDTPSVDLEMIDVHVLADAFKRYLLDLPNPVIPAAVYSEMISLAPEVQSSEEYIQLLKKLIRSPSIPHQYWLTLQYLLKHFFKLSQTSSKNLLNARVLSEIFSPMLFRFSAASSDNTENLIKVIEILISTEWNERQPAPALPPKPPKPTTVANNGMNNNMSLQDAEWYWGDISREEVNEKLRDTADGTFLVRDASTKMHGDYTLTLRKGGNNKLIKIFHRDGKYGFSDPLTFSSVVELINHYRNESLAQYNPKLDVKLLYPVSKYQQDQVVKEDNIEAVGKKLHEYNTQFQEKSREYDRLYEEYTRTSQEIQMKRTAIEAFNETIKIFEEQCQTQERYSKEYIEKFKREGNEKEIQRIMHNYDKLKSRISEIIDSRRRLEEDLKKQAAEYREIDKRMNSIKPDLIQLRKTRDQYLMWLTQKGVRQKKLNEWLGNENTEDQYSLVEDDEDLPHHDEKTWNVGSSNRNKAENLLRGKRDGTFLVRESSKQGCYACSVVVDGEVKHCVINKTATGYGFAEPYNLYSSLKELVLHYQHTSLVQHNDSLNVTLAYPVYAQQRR
Sequence of PI3-kinase p110-delta/p85-alpha (O00329 whole entry): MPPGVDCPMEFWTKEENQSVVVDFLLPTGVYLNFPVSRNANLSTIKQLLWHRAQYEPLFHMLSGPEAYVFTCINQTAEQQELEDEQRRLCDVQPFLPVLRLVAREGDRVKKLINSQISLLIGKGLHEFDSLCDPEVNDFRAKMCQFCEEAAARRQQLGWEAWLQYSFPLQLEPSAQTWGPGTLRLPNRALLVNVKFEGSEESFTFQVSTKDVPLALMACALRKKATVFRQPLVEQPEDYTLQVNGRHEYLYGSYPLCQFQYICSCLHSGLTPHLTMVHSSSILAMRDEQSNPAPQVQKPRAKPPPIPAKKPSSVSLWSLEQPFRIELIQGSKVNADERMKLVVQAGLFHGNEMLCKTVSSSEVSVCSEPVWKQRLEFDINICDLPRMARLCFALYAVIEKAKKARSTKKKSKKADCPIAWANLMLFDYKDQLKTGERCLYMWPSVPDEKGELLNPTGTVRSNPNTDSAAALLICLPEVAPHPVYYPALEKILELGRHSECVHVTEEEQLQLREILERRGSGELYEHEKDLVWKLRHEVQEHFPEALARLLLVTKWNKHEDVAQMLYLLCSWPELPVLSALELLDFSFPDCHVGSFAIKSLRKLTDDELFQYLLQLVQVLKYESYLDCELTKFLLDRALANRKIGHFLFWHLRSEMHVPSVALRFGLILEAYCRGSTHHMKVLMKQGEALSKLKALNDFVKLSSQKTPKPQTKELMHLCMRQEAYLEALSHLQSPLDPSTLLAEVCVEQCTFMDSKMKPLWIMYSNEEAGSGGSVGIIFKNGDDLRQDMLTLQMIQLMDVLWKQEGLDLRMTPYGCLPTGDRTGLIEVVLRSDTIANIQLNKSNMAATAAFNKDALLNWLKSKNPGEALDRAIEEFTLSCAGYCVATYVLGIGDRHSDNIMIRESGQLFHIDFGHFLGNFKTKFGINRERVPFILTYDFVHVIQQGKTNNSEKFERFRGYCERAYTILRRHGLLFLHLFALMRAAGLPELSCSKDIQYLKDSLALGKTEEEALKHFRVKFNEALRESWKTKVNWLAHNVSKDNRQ

T1 sequence (P42336 whole entry, canonical isoform): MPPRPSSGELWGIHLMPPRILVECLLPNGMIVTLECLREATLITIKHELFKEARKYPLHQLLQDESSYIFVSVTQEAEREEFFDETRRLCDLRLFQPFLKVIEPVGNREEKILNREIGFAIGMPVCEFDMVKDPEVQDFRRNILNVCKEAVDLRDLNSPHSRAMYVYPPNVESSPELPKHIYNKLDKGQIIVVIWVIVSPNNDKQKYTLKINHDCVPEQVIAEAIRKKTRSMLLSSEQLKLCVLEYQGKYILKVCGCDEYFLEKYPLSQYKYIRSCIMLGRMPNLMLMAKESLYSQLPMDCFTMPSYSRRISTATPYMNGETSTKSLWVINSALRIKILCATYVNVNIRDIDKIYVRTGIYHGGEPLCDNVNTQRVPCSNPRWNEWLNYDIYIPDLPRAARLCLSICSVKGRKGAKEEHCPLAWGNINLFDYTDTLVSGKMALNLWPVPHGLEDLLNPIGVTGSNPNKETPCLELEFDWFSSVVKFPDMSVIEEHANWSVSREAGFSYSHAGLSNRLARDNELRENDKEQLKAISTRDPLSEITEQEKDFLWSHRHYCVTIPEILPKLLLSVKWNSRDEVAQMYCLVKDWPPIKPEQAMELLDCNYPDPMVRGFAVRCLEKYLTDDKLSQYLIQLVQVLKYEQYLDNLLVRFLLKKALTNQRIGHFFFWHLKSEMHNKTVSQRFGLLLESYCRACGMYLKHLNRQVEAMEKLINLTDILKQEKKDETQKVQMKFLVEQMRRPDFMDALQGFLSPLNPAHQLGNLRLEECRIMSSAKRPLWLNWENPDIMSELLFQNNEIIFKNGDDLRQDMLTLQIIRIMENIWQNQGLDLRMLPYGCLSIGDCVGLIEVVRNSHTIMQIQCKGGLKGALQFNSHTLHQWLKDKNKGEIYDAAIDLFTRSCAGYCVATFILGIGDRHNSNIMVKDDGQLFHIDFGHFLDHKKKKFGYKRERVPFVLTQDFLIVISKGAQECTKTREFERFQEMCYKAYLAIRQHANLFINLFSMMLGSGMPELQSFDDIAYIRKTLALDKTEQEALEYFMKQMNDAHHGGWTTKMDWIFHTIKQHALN
Sequence of Phosphatidylinositol 4,5-bisphosphate 3-kinase catalytic subunit gamma isoform (P48736 whole entry, canonical isoform): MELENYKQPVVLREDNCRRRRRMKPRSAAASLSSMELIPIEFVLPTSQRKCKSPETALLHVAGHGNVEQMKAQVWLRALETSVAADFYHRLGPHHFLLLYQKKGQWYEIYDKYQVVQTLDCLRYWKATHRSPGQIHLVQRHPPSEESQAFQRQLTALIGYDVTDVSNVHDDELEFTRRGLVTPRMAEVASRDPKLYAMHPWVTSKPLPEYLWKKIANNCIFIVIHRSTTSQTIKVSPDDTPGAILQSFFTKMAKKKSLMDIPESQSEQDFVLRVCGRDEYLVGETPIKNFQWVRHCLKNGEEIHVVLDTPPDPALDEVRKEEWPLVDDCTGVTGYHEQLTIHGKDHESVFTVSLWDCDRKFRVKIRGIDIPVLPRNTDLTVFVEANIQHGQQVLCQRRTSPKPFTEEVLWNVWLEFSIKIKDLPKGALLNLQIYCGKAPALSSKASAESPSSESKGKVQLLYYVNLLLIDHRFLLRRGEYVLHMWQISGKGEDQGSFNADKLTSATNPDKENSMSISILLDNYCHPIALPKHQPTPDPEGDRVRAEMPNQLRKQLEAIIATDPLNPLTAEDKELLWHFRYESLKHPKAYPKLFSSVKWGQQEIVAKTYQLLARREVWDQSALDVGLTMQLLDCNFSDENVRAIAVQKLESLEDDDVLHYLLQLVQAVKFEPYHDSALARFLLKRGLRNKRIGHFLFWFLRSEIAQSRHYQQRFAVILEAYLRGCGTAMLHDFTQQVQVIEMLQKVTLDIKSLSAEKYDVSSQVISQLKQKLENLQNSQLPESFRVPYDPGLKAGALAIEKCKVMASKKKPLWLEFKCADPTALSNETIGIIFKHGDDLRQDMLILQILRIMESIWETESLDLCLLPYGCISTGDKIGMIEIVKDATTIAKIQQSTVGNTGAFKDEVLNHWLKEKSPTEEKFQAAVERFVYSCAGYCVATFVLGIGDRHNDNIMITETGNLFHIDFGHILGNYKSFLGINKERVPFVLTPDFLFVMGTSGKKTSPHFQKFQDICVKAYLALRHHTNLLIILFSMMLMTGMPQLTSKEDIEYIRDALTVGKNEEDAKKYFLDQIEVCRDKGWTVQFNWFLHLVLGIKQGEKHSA
Sequence of PI3K p110 beta/p85 alpha (P27986 whole entry): as the sequence (P27986 whole entry) above
Sequence of PI3K p110 beta/p85 alpha (P42338 whole entry): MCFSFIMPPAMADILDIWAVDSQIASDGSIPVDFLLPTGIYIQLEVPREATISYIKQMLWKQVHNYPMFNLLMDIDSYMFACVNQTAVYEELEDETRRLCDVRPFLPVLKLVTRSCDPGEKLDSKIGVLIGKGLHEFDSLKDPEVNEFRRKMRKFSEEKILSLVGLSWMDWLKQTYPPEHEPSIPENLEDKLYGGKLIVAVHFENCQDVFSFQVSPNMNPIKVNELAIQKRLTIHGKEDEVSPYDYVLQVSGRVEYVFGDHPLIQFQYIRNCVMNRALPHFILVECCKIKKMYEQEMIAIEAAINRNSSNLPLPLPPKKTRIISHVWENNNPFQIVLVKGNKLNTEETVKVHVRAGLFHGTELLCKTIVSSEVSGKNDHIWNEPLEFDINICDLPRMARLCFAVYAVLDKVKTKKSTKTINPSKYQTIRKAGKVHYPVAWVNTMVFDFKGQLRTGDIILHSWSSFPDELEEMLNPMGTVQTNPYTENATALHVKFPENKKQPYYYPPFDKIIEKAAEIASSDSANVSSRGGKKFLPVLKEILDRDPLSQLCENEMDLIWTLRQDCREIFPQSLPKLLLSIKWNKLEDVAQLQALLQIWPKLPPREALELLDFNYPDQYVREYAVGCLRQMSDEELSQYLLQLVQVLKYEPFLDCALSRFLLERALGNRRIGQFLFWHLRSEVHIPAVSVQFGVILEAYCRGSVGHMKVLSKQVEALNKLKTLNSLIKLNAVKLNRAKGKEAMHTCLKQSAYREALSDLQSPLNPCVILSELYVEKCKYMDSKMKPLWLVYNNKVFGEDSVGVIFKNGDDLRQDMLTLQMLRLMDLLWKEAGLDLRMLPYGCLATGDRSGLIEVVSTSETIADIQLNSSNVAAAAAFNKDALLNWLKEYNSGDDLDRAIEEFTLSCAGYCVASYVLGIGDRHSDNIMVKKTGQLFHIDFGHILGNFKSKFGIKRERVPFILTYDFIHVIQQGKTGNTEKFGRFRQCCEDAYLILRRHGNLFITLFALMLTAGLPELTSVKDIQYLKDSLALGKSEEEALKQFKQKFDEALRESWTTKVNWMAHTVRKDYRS

Row | inhibition [1] [%] | IC50 [2] [nM] | IC50 [3] [nM] | Compound | also measured
1 | 75 |  |  | COc1ncc(-c2ccc3nncc(N4CCOCC4)c3c2)cc1NS(=O)(=O)c1ccc(F)cc1F | 
2 | 85 |  |  | Cc1ncc(-c2ccc3nccc(=O)n3c2)cc1NS(=O)(=O)c1ccc(F)cc1 | 
3 | 78 |  |  | COc1ncc(-c2ccc3nccc(=O)n3c2)cc1NS(=O)(=O)CC(F)(F)F | 
4 | 94 | 246 | 57.4 | COc1ncc(-c2ccc3nccc(=O)n3c2)cc1NS(=O)(=O)c1ccc(C#N)cc1 | 
5 | 95 | 138 | 54.1 | COc1ccc(S(=O)(=O)Nc2cc(-c3ccc4nccc(=O)n4c3)cnc2OC)cc1 | 
6 | 91 | > 400 | 34.4 | O=c1ccnc2ccc(-c3cnc(Cl)c(NS(=O)(=O)c4ccccc4F)c3)cn12 | 
7 | 90 | 119 | 27.9 | COc1ncc(-c2ccc3ncc(C)c(=O)n3c2)cc1NS(=O)(=O)c1ccc(F)cc1F | 
8 | 76 |  |  | COc1ncc(-c2ccc3nccc(=O)n3c2)cc1NS(=O)(=O)C1CC1 | 
9 | 94 | > 400 | 141 | COc1ncc(-c2ccc3nccc(=O)n3c2)cc1NS(=O)(=O)c1ccccc1F | 
10 | 86 |  |  | CCc1ncc(-c2ccc3nccc(=O)n3c2)cc1NS(=O)(=O)c1ccc(F)cc1F | 
11 | 95 | 198 | 98.8 | COc1ncc(-c2ccc3nccc(=O)n3c2)cc1NS(=O)(=O)c1ccccc1 | 
12 | 92 | > 400 | 32.8 | O=c1ccnc2ccc(-c3cnc(Cl)c(NS(=O)(=O)c4ccc(F)cc4F)c3)cn12 | 
13 | 98 | 77.2 | 78.2 | COc1ncc(-c2ccc3nccc(=O)n3c2)cc1NS(=O)(=O)c1cc(F)cc(F)c1 | 
14 | 96 | 223 | 48.8 | COc1ncc(-c2ccc3nccc(=O)n3c2)cc1NS(=O)(=O)c1ccc(Cl)cc1 | 
15 | 98 | 66 | 16 | COc1ncc(-c2ccc3nccc(=O)n3c2)cc1NS(=O)(=O)c1ccc(F)cc1F | Cmax [4]: 4080 ng/mL; Tmax [5]: 0.333 h; IC50 [6]: 19.2 nM; AUC(0-t) [7]: 13800 ng·h/mL; fraction unbound [8]: 0.008; AUC(0-t) [9]: 3280 ng·h/mL; fraction unbound [10]: 0.005; clearance [11]: 5.15 mL/min/kg; half-life [12]: 1 h; IC50 [13]: 3.1 nM; bioavailability [14]: 139%; Vd [15]: 0.443 L/kg; fraction unbound [16]: 0.019
16 | 96 | 64 | 67 | COc1ncc(-c2ccc3nccc(=O)n3c2)cc1NS(=O)(=O)c1cccc(F)c1 | 

Row | inhibition [1] [%] | IC50 [2] [nM] | IC50 [3] [nM] | Compound | also measured
17 | 50 |  |  | COc1ncc(-c2cc3c(N4CCNC(=O)C4)ncnc3cn2)cc1NS(=O)(=O)c1ccc(F)cc1F | 
18 | 47 |  |  | COc1ncc(-c2cnc3nccc(-c4cnn(C)c4)c3c2)cc1NS(=O)(=O)c1ccc(F)cc1F | 
19 | 94 | 153 | 23.9 | COc1ncc(-c2ccc3nccc(=O)n3c2)cc1NS(=O)(=O)c1ccccc1C | 
20 | 82 |  |  | Cc1ncc(-c2ccc3nccc(=O)n3c2)cc1NS(=O)(=O)c1ccccc1F | 
21 | 81 |  |  | Cc1ncc(-c2ccc3nccc(=O)n3c2)cc1NS(=O)(=O)c1ccc(F)cc1F | 
22 | 60 |  |  | CCOc1ncc(-c2ccc3nccc(=O)n3c2)cc1NS(=O)(=O)c1ccccc1F | 
23 | 81 |  |  | CCc1ncc(-c2ccc3nccc(=O)n3c2)cc1NS(=O)(=O)c1ccccc1F | 
24 | 63 |  |  | COc1ncc(-c2ccc3nccc(=O)n3n2)cc1NS(=O)(=O)c1ccc(F)cc1F | 
25 | 94 | 163 | 48.7 | COc1ncc(-c2ccc3nccc(=O)n3c2)cc1NS(=O)(=O)c1ccc(C(F)(F)F)cc1 | 
26 | 95 | 106 | 80.7 | COc1ncc(-c2ccc3nccc(=O)n3c2)cc1NS(=O)(=O)c1ccc(F)cc1 | 
27 | 53 |  |  | CCS(=O)(=O)Nc1cc(-c2ccc3nccc(=O)n3c2)cnc1OC | 
28 | 29 |  |  | COc1ncc(-c2cn3c(=O)ccnc3cn2)cc1NS(=O)(=O)c1ccc(F)cc1F | 
29 | 76 |  |  | CCOc1cnc2ccc(-c3cnc(OC)c(NS(=O)(=O)c4ccc(F)cc4F)c3)cn2c1=O | 
30 | 96 | 108 | 45 | COc1ncc(-c2ccc3nccc(=O)n3c2)cc1NS(=O)(=O)c1cc(F)ccc1F | 
31 | 93 | 89.2 | 11.6 | COc1ncc(-c2ccc3ncc(Cl)c(=O)n3c2)cc1NS(=O)(=O)c1ccc(F)cc1F | Cmax [4]: 5450 ng/mL; Tmax [5]: 2.67 h; IC50 [6]: 4.7 nM; Activity (Mus musculus): Non-Toxic; AUC(0-t) [7]: 38600 ng·h/mL; fraction unbound [8]: < 0.01; AUC(0-t) [9]: 11900 ng·h/mL; fraction unbound [10]: < 0.01; clearance [11]: 1.4 mL/min/kg; TGI (PC-3M): Dose-dependent effect; half-life [12]: 3 h; IC50 [17]: 1 nM; IC50 [13]: 3.4 nM; bioavailability [14]: 108%; IC50 (PI3K p110 beta/p85 alpha): 34 nM; Vd [15]: 0.472 L/kg; IC50 [18]: 16 nM; fraction unbound [16]: 0.005

Source: ChEMBL document CHEMBL4251704, “Discovery of Pyridopyrimidinones as Potent and Orally Active Dual Inhibitors of PI3K/mTOR” (ACS Med Chem Lett, 2018)
